Assay results as given in ChEMBL document CHEMBL1821590, “Novel dihydropyrimidines and its pyrazole derivatives: synthesis and pharmacological screening” (Eur J Med Chem, 2011).
In brackets after ≈: the same amount, converted by molar mass.

How the values were obtained:
Assay type in all cases: functional
[1] = Antioxidant activity assessed as nitric oxide radical scavenging activity after 150 mins
Procedure, shortened: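 10 mM sodium nitroprusside (4 mL), PBS pH 7.4 (1 mL) and sample or ascorbic acid in DMSO (1 mL, 12.5–100 µg/mL), incubated 150 min at 25 °C. Nitrite detected with sulphanilic acid (5 min) then naphthylethylenediamine (30 min, diffused light). Read at […]. Triplicate. % inhibition = [1 − (Vt/Vc)] × 100. IC50 derived from it.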

[2] = Antioxidant activity assessed as hydrogen peroxide scavenging activity after 10 mins
Procedure, shortened: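 H2O2 (20 mM) in PBS pH 7.4. 1 mL of sample or ascorbic acid in methanol (12.5–100 µg/mL) added to 2 mL H2O2 solution. A230 read after 10 min. % inhibition = [1 − (Vt/Vc)] × 100. Triplicate, averaged. IC50 derived from % inhibition across concentrations.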

[3] = Antioxidant activity assessed as inhibition of lipid peroxidation using egg lecithin liposomes incubated for 1 hr
Procedure, shortened: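 Egg lecithin (3 mg/mL, phosphate buffer pH 7.4) sonicated 10 min to form liposomes. Sample or ascorbic acid (12.5–100 µg/mL) added. Peroxidation induced with FeCl3 and L-ascorbic acid, 1 h at 37 °C. Stopped with HCl/TCA/TBA/BHA, boiled 15 min, centrifuged, supernatant read at 532 nm. Triplicate. % inhibition vs control. IC50 derived.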

[4] = Antioxidant activity assessed as potassium ferricyanide ion reducing power after 20 mins
Procedure, shortened: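 Oyaizu method. Samples or ascorbic acid in DMF (12.5–100 µg/mL) mixed with 0.2 M phosphate buffer pH 6.6 and 1% potassium ferricyanide, 20 min at 50 °C. 10% TCA added, centrifuged. Supernatant mixed with water and 0.1% FeCl3, read at 700 nm. % = [(Vt/Vc) − 1] × 100. IC50 derived.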

[5] = Antiinflammatory activity assessed as inhibition of albumin denaturation at 100 ug/ml by UV-visible spectrophotometry
Procedure, shortened: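 Compounds dissolved in minimal DMF, diluted in PBS pH 7.4 (final DMF <2.5%). 1 mL test solution (100 µg/mL) plus 1 mL 1% albumin in PBS, 15 min at 27 ± 1 °C, then heated 10 min at 60 ± 1 °C. After cooling, turbidity read at 660 nm. % inhibition = [(Vt/Vc) − 1] × 100 against a no-drug control. Triplicate, averaged. Diclofenac standard.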

Metaphire posthuma [6] = experiment: Anthelmintic activity against Pheretima posthuma assessed as time taken for complete parasite paralysis at 0.1% w/v
Procedure, shortened: (§1)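 Earthworms (Pheretima posthuma) exposed to test solutions at 0.1, 0.2 and 0.5% w/v; time in minutes to complete paralysis (worms motionless) recorded. Albendazole as standard. Mean of three determinations ± S.D.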

Metaphire posthuma [7] = experiment: Anthelmintic activity against Pheretima posthuma assessed as time taken for complete parasite paralysis at 0.2% w/v; procedure, shortened: as §1
Metaphire posthuma [8] = experiment: Anthelmintic activity against Pheretima posthuma assessed as time taken for complete parasite paralysis at 0.5% w/v; procedure, shortened: as §1
Metaphire posthuma [9] = experiment: Anthelmintic activity against Pheretima posthuma assessed as time taken for parasite death at 0.1% w/v
Procedure, shortened: (§2)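 Earthworms (Pheretima posthuma, spelled Perituma posthuma in text) exposed to test compounds at 0.1, 0.2 and 0.5% w/v. Albendazole served as standard, with an untreated control. Paralysis was recorded as the time until worms became motionless, then time to death was recorded, in minutes. Each value is the mean of three determinations with S.D.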

Metaphire posthuma [10] = experiment: Anthelmintic activity against Pheretima posthuma assessed as time taken for parasite death at 0.2% w/v; procedure, shortened: as §2
Metaphire posthuma [11] = experiment: Anthelmintic activity against Pheretima posthuma assessed as time taken for parasite death at 0.5% w/v; procedure, shortened: as §2
Escherichia coli [12] = experiment: Antimicrobial activity against Escherichia coli at 25 ug/ml by agar plate diffusion technique; details: read-out: IZ
Procedure, shortened: (§3)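 Agar plate diffusion against E. coli, P. aeruginosa, S. aureus and B. subtilis, with compounds at 25, 50 and 100 µg/mL. Streptomycin as standard.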

Escherichia coli [13] = experiment: Antimicrobial activity against Escherichia coli at 50 ug/ml by agar plate diffusion technique; details: read-out: IZ; procedure, shortened: as §3
Escherichia coli [14] = experiment: Antimicrobial activity against Escherichia coli at 100 ug/ml by agar plate diffusion technique; details: read-out: IZ; procedure, shortened: as §3
Pseudomonas aeruginosa [15] = experiment: Antimicrobial activity against Pseudomonas aeruginosa at 25 ug/ml by agar plate diffusion technique; details: read-out: IZ; procedure, shortened: as §3
Pseudomonas aeruginosa [16] = experiment: Antimicrobial activity against Pseudomonas aeruginosa at 50 ug/ml by agar plate diffusion technique; details: read-out: IZ; procedure, shortened: as §3
Pseudomonas aeruginosa [17] = experiment: Antimicrobial activity against Pseudomonas aeruginosa at 100 ug/ml by agar plate diffusion technique; details: read-out: IZ; procedure, shortened: as §3
Bacillus subtilis [18] = experiment: Antimicrobial activity against Bacillus subtilis at 25 ug/ml by agar plate diffusion technique; details: read-out: IZ; procedure, shortened: as §3
Bacillus subtilis [19] = experiment: Antimicrobial activity against Bacillus subtilis at 50 ug/ml by agar plate diffusion technique; details: read-out: IZ; procedure, shortened: as §3
Bacillus subtilis [20] = experiment: Antimicrobial activity against Bacillus subtilis at 100 ug/ml by agar plate diffusion technique; details: read-out: IZ; procedure, shortened: as §3
Staphylococcus aureus [21] = experiment: Antimicrobial activity against Staphylococcus aureus at 25 ug/ml by agar plate diffusion technique; details: read-out: IZ; procedure, shortened: as §3
Staphylococcus aureus [22] = experiment: Antimicrobial activity against Staphylococcus aureus at 50 ug/ml by agar plate diffusion technique; details: read-out: IZ; procedure, shortened: as §3
Staphylococcus aureus [23] = experiment: Antimicrobial activity against Staphylococcus aureus at 100 ug/ml by agar plate diffusion technique; details: read-out: IZ; procedure, shortened: as §3
Candida albicans [24] = experiment: Antimicrobial activity against Candida albicans at 25 ug/ml by paper disc method; details: read-out: IZ
Procedure, shortened: (§4)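 Paper disc method against A. niger and C. albicans, with compounds at 25, 50 and 100 µg/mL. Amphotericin-B as standard.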

Candida albicans [25] = experiment: Antimicrobial activity against Candida albicans at 50 ug/ml by paper disc method; details: read-out: IZ; procedure, shortened: as §4
Candida albicans [26] = experiment: Antimicrobial activity against Candida albicans at 100 ug/ml by paper disc method; details: read-out: IZ; procedure, shortened: as §4
Aspergillus niger [27] = experiment: Antimicrobial activity against Aspergillus niger at 25 ug/ml by paper disc method; details: read-out: IZ; procedure, shortened: as §4
Aspergillus niger [28] = experiment: Antimicrobial activity against Aspergillus niger at 50 ug/ml by paper disc method; details: read-out: IZ; procedure, shortened: as §4
Aspergillus niger [29] = experiment: Antimicrobial activity against Aspergillus niger at 100 ug/ml by paper disc method; details: read-out: IZ; procedure, shortened: as §4

| Structure (SMILES) | IC50 [1] | IC50 [2] | IC50 [3] | IC50 [4] | inhibition [5] | Time (Metaphire posthuma [6]) | Time (Metaphire posthuma [7]) | Time (Metaphire posthuma [8]) | Time (Metaphire posthuma [9]) | Time (Metaphire posthuma [10]) | Time (Metaphire posthuma [11]) | zone of inhibition at 25 µg/mL (Escherichia coli [12]) | zone of inhibition at 50 µg/mL (Escherichia coli [13]) | zone of inhibition at 100 µg/mL (Escherichia coli [14]) | zone of inhibition at 25 µg/mL (Pseudomonas aeruginosa [15]) | zone of inhibition at 50 µg/mL (Pseudomonas aeruginosa [16]) | zone of inhibition at 100 µg/mL (Pseudomonas aeruginosa [17]) | zone of inhibition at 25 µg/mL (Bacillus subtilis [18]) | zone of inhibition at 50 µg/mL (Bacillus subtilis [19]) | zone of inhibition at 100 µg/mL (Bacillus subtilis [20]) | other results |
| --- | --- | --- | --- | --- | --- | --- | --- | --- | --- | --- | --- | --- | --- | --- | --- | --- | --- | --- | --- | --- | --- |
| CSc1nc(-c2ccccc2O)c(C#N)c(=O)n1C | 58 µg/mL (≈ 212 µM) | 39 µg/mL (≈ 143 µM) | 44 µg/mL (≈ 161 µM) | 52 µg/mL (≈ 190 µM) | 51.9% | 40.28 min | 39.46 min | 35.14 min | 50.82 min | 48.34 min | 45.3 min | 6.25 mm | 9.16 mm | 11.3 mm | 6.36 mm | 8.16 mm | 10.8 mm | 12.8 mm | 16.9 mm | 25.5 mm | zone of inhibition at 25 µg/mL (Staphylococcus aureus [21]): 8.14 mm; zone of inhibition at 50 µg/mL (Staphylococcus aureus [22]): 9.33 mm; zone of inhibition at 100 µg/mL (Staphylococcus aureus [23]): 11.2 mm; zone of inhibition at 25 µg/mL (Candida albicans [24]): 8.84 mm; zone of inhibition at 50 µg/mL (Candida albicans [25]): 12.6 mm; zone of inhibition at 100 µg/mL (Candida albicans [26]): 20 mm; zone of inhibition at 25 µg/mL (Aspergillus niger [27]): 8 mm; zone of inhibition at 50 µg/mL (Aspergillus niger [28]): 9.46 mm; zone of inhibition at 100 µg/mL (Aspergillus niger [29]): 15.4 mm |
| CSc1nc(-c2ccc(Cl)cc2)c(C#N)c(=O)n1C | 71 µg/mL (≈ 243 µM) | 56 µg/mL (≈ 192 µM) | 54 µg/mL (≈ 185 µM) | 64 µg/mL (≈ 219 µM) | 79.1% | 48.15 min | 39.29 min | 40.51 min | 60.96 min | 57.38 min | 55.12 min | 7.08 mm | 9.82 mm | 11.7 mm | 8.85 mm | 9.62 mm | 11.9 mm | 13.8 mm | 18.1 mm | 27.3 mm | zone of inhibition at 25 µg/mL (Staphylococcus aureus [21]): 9.68 mm; zone of inhibition at 50 µg/mL (Staphylococcus aureus [22]): 11.7 mm; zone of inhibition at 100 µg/mL (Staphylococcus aureus [23]): 15.8 mm; zone of inhibition at 25 µg/mL (Candida albicans [24]): 9.27 mm; zone of inhibition at 50 µg/mL (Candida albicans [25]): 13.8 mm; zone of inhibition at 100 µg/mL (Candida albicans [26]): 18.4 mm; zone of inhibition at 25 µg/mL (Aspergillus niger [27]): 9.92 mm; zone of inhibition at 50 µg/mL (Aspergillus niger [28]): 11 mm; zone of inhibition at 100 µg/mL (Aspergillus niger [29]): 18.7 mm |
| Cn1c(NN)nc(-c2ccccc2Cl)c(C#N)c1=O | 62 µg/mL (≈ 225 µM) | 46 µg/mL (≈ 167 µM) | 57 µg/mL (≈ 207 µM) | 58 µg/mL (≈ 210 µM) | 53.5% | 50.65 min | 52.38 min | 45.38 min | 67.33 min | 66.37 min | 60.86 min | 9.26 mm | 10.1 mm | 13.1 mm | 8.41 mm | 12.7 mm | 15.4 mm | 11.1 mm | 15.1 mm | 22.7 mm | zone of inhibition at 25 µg/mL (Staphylococcus aureus [21]): 12.8 mm; zone of inhibition at 50 µg/mL (Staphylococcus aureus [22]): 15.9 mm; zone of inhibition at 100 µg/mL (Staphylococcus aureus [23]): 19.3 mm; zone of inhibition at 25 µg/mL (Candida albicans [24]): 13.4 mm; zone of inhibition at 50 µg/mL (Candida albicans [25]): 17.9 mm; zone of inhibition at 100 µg/mL (Candida albicans [26]): 21.4 mm; zone of inhibition at 25 µg/mL (Aspergillus niger [27]): 11.2 mm; zone of inhibition at 50 µg/mL (Aspergillus niger [28]): 14 mm; zone of inhibition at 100 µg/mL (Aspergillus niger [29]): 19.4 mm |
